Results from paper PMC5800871 (European journal of medicinal chemistry, 2017).
Counter-ions that a name gives are not always drawn.

Legend:
[1] = Liver microsomal stability, rat; assay type: in vitro ADME; conditions: 1 μM, 0.5 mg/mL microsomal protein, NADPH, 37 °C
Method in brief: (§1)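 Liver microsomes (human pool of 150 donors; dog, rat, mouse) at 0.5 mg/mL protein in 100 mM phosphate buffer pH 7.4 with test compound at 1 μM final, 37 °C. Started with NADPH regeneration system and stopped with ice-cold acetonitrile at 0 and 30 min. Supernatant analysed by LC-MS/MS. Percent parent remaining from peak areas against the 0 min sample (100 %), stopped before NADPH addition.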

[2] = Liver microsomal stability, mouse; assay type: in vitro ADME; conditions: 1 μM, 0.5 mg/mL microsomal protein, NADPH, 37 °C
Method in brief: as §1

[3] = Liver microsomal stability, human; assay type: in vitro ADME; conditions: 1 μM, 0.5 mg/mL microsomal protein, NADPH, 37 °C
Method in brief: as §1

[4] = Liver microsomal stability, dog; assay type: in vitro ADME; conditions: 1 μM, 0.5 mg/mL microsomal protein, NADPH, 37 °C
Method in brief: as §1

CYP1A2 = target: T1, CYP1A2 (Homo sapiens, UniProt P05177); assay: Cytochrome P450 inhibition assay, CYP1A2; assay type: in vitro ADME; conditions: CYP activity as % of control, 10 μM, human liver microsomes
T1 sequence (P05177 1-516): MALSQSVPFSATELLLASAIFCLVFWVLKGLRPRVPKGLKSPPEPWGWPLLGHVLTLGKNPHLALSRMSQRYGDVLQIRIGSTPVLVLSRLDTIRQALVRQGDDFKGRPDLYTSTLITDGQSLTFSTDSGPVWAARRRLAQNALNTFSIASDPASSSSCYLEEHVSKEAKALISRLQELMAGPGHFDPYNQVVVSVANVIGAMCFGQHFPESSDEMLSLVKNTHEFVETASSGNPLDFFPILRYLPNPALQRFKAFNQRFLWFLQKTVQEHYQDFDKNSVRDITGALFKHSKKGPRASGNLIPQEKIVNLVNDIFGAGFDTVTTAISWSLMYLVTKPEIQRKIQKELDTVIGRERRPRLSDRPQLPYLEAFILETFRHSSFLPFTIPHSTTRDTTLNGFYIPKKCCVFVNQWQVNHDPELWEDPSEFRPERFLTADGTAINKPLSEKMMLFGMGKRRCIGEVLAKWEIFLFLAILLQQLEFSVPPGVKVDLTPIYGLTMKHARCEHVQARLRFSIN

CYP2C19 = CYP2C19 (Homo sapiens, UniProt P33261); assay: Cytochrome P450 inhibition assay, CYP2C19; assay type: in vitro ADME; conditions: CYP activity as % of control, 10 μM, human liver microsomes
Chain of CYP2C19 (P33261 whole entry): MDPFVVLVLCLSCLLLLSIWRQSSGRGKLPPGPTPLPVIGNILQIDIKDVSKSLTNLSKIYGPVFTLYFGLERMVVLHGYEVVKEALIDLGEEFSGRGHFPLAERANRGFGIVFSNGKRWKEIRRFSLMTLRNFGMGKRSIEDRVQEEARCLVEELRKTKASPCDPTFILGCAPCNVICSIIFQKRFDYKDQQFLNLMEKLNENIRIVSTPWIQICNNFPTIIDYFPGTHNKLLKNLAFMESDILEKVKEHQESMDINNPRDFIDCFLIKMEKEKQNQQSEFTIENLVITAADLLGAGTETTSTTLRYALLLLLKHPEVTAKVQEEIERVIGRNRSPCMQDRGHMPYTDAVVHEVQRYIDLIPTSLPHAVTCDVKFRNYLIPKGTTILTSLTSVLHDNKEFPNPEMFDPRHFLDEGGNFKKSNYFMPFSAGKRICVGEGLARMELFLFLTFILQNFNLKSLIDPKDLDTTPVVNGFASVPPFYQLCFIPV

CYP 3A4 = assay: Cytochrome P450 inhibition assay, CYP3A4; assay type: in vitro ADME; conditions: CYP activity as % of control, 10 μM, human liver microsomes
CYP2D6 = CYP2D6 (Homo sapiens, UniProt P10635); assay: Cytochrome P450 inhibition assay, CYP2D6; assay type: in vitro ADME; conditions: CYP activity as % of control, 10 μM, human liver microsomes
Chain of CYP2D6 (P10635 whole entry): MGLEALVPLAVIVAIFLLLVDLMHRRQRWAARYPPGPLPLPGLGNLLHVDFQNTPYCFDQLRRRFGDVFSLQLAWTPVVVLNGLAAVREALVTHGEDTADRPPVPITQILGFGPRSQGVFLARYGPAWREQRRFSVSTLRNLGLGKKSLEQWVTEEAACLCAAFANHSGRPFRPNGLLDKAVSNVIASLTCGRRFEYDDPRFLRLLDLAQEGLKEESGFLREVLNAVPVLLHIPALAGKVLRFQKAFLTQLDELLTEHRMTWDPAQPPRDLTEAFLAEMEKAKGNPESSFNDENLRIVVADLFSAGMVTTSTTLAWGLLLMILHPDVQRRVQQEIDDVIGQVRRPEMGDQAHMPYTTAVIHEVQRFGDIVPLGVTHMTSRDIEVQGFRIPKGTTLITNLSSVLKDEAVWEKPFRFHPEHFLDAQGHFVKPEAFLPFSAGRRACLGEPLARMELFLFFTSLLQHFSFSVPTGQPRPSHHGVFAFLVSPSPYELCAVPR

CYP2C9 = CYP2C9 (Homo sapiens, UniProt P11712); assay: Cytochrome P450 inhibition assay, CYP2C9; assay type: in vitro ADME; conditions: CYP activity as % of control, 10 μM, human liver microsomes
Chain of CYP2C9 (P11712 whole entry): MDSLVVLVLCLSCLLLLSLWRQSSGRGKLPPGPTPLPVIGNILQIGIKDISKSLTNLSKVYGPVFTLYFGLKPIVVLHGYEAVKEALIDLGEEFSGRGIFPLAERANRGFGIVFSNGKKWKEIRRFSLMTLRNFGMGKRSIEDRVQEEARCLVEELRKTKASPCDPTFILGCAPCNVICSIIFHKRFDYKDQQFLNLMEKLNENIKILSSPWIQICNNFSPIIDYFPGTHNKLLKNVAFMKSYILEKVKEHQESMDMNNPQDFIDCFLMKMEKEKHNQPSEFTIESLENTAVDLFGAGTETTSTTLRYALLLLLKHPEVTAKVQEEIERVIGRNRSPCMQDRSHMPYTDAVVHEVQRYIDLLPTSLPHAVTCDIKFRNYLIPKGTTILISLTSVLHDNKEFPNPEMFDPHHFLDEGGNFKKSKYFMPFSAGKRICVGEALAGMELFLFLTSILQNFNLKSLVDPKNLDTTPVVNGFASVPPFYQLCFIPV

panel of 468 kinases = assay: KINOMEscan kinome selectivity profiling; assay type: binding; conditions: KINOMEscan at 1 μM; 7c 468 kinases, TAE684 353 kinases

Liver microsomal stability (% remaining after 30 min) Rat [1] | Liver microsomal stability (% remaining after 30 min) Mouse [2] | Liver microsomal stability (% remaining after 30 min) Human [3] | Liver microsomal stability (% remaining after 30 min) Dog [4] | Cytochrome P450 inhibition (% of control) 1A2 (CYP1A2) | Cytochrome P450 inhibition (% of control) 2C19 (CYP2C19) | Cytochrome P450 inhibition (% of control) 3A4 (CYP 3A4) | Cytochrome P450 inhibition (% of control) 2D6 (CYP2D6) | Cytochrome P450 inhibition (% of control) 2C9 (CYP2C9) | SMILES | S-score(1) (panel of 468 kinases)
12 % remaining after 30 min | 12 % remaining after 30 min | – | – | – | – | – | – | – | C=CC(=O)Nc1cc(Nc2ncc(I)c(Nc3ccccc3S(=O)(=O)N(C)C)n2)c(OC)cc1N(C)CCN(C)C [Compound 7l, N-(2-((2-(Dimethylamino)ethyl)(methyl)amino)-5-((4-((2-(N,N-dimethylsulfamoyl)phenyl)amino)-5-iodopyrimidin-2-yl)amino)-4-methoxyphenyl)acrylamide] | –
11 % remaining after 30 min | 15 % remaining after 30 min | 26 % remaining after 30 min | 27 % remaining after 30 min | 91 % of control | 93 % of control | 51 % of control | 95 % of control | 94 % of control | C=CC(=O)Nc1cc(Nc2ncc(F)c(Nc3ccccc3S(=O)(=O)C(C)C)n2)c(OC)cc1N(C)CCN(C)C [Compound 7b, N-(2-((2-(Dimethylamino)ethyl)(methyl)amino)-5-((5-fluoro-4-((2-(isopropylsulfonyl)phenyl)amino)pyrimidin-2-yl)amino)-4-methoxyphenyl)acrylamide] | –
14 % remaining after 30 min | 10 % remaining after 30 min | 14 % remaining after 30 min | 19 % remaining after 30 min | 81 % of control | 86 % of control | 47 % of control | 82 % of control | 88 % of control | C=CC(=O)Nc1cc(Nc2ncc(I)c(Nc3ccccc3S(=O)(=O)C(C)C)n2)c(OC)cc1N(C)CCN(C)C [Compound 7d, N-(2-((2-(Dimethylamino)ethyl)(methyl)amino)-5-((5-iodo-4-((2-(isopropylsulfonyl)phenyl)amino)pyrimidin-2-yl)amino)-4-methoxyphenyl)acrylamide] | –
81 % remaining after 30 min | – | 65 % remaining after 30 min | – | 91 % of control | – | 88 % of control | – | >100 % of control | C=CC(=O)Nc1cc(Nc2ncc(I)c(Nc3ccccc3P(C)(C)=O)n2)c(OC)cc1N(C)CCN(C)C [Compound 7h, N-(2-((2-(Dimethylamino)ethyl)(methyl)amino)-5-((4-((2-(dimethylphosphoryl)phenyl)amino)-5-iodopyrimidin-2-yl)amino)-4-methoxyphenyl)acrylamide trifluoroacetate salt] | –
76 % remaining after 30 min | 66 % remaining after 30 min | 61 % remaining after 30 min | – | 93 % of control | – | 91 % of control | – | >100 % of control | C=CC(=O)Nc1cc(Nc2ncc(Cl)c(Nc3ccccc3P(C)(C)=O)n2)c(OC)cc1N(C)CCN(C)C [Compound 7g, N-(5-((5-Chloro-4-((2-(dimethylphosphoryl)phenyl)amino)pyrimidin-2-yl)amino)-2-((2-(dimethylamino)ethyl)(methyl)amino)-4-methoxyphenyl)acrylamide trifluoroacetate salt] | –
– | 5 % remaining after 30 min | 10 % remaining after 30 min | – | 82 % of control | – | – | – | 88 % of control | C=CC(=O)Nc1cc(Nc2nccc(Nc3ccccc3S(=O)(=O)N(C)C)n2)c(OC)cc1N(C)CCN(C)C [Compound 7i, N-(2-((2-(Dimethylamino)ethyl)(methyl)amino)-5-((4-((2-(N,N-dimethylsulfamoyl)phenyl)amino)pyrimidin-2-yl)amino)-4-methoxyphenyl)acrylamide] | –
87 % remaining after 30 min | 80 % remaining after 30 min | 84 % remaining after 30 min | 87 % remaining after 30 min | >100 % of control | >100 % of control | >100 % of control | >100 % of control | >100 % of control | C=CC(=O)Nc1cc(Nc2ncc(F)c(Nc3ccccc3P(C)(C)=O)n2)c(OC)cc1N(C)CCN(C)C [Compound 7f, N-(2-((2-(Dimethylamino)ethyl)(methyl)amino)-5-((4-((2-(dimethylphosphoryl)phenyl)amino)-5-fluoropyrimidin-2-yl)amino)-4-methoxyphenyl)acrylamide trifluoroacetate salt] | –
78 % remaining after 30 min | 76 % remaining after 30 min | 70 % remaining after 30 min | 73 % remaining after 30 min | 84 % of control | >100 % of control | 89 % of control | 87 % of control | 90 % of control | C=CC(=O)Nc1cc(Nc2nccc(Nc3ccccc3P(C)(C)=O)n2)c(OC)cc1N(C)CCN(C)C [Compound 7e, N-(2-((2-(Dimethylamino)ethyl)(methyl)amino)-5-((4-((2-(dimethylphosphoryl)phenyl)amino)pyrimidin-2-yl)amino)-4-methoxyphenyl)acrylamide trifluoroacetate salt] | –
7 % remaining after 30 min | 10 % remaining after 30 min | – | – | >100 % of control | 91 % of control | – | >100 % of control | – | C=CC(=O)Nc1cc(Nc2ncc(F)c(Nc3ccccc3S(=O)(=O)N(C)C)n2)c(OC)cc1N(C)CCN(C)C [Compound 7j, N-(2-((2-(Dimethylamino)ethyl)(methyl)amino)-5-((4-((2-(N,N-dimethylsulfamoyl)phenyl)amino)-5-fluoropyrimidin-2-yl)amino)-4-methoxyphenyl)acrylamide] | –
– | – | – | 31 % remaining after 30 min | – | – | – | – | – | C=CC(=O)Nc1cc(Nc2ncc(Cl)c(Nc3ccccc3S(=O)(=O)N(C)C)n2)c(OC)cc1N(C)CCN(C)C [Compound 7k, N-(5-((5-Chloro-4-((2-(N,N-dimethylsulfamoyl)phenyl)amino)pyrimidin-2-yl)amino)-2-((2-(dimethylamino)ethyl)(methyl)amino)-4-methoxyphenyl)acrylamide] | –
– | – | – | – | – | – | – | – | – | COc1cc(N2CCC(N3CCN(C)CC3)CC2)ccc1Nc1ncc(Cl)c(Nc2ccccc2S(=O)(=O)C(C)C)n1 [TAE684, reference compound] | 0.37
22 % remaining after 30 min | 8 % remaining after 30 min | 5 % remaining after 30 min | 48 % remaining after 30 min | 80 % of control | 87 % of control | 40 % of control | 67 % of control | 90 % of control | C=CC(=O)Nc1cc(Nc2nccc(Nc3ccccc3S(=O)(=O)C(C)C)n2)c(OC)cc1N(C)CCN(C)C [Compound 7a, N-(2-((2-(Dimethylamino)ethyl)(methyl)amino)-5-((4-((2-(isopropylsulfonyl)phenyl)amino)pyrimidin-2-yl)amino)-4-methoxyphenyl)acrylamide] | –
